pIC50: −log10 of the molar value. Activity calls are given as the source filed them. The calls are words filed in the database; no cut-off is given here.
Tests used:
[1] = test system: MCF7; test: Growth inhibition of human MCF7 cells after 24 hrs by SRB assay; assay type: functional; conditions: MCF7, 24 h
Outline: (§1)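 Sulforhodamine B growth assay in MCF-7 or MDA-MB-231 breast cancer cells after 24 h of compound treatment. GI50 is the concentration giving 50% inhibition of proliferation, with an upper test limit of 50 µM. Values are the mean of triplicate experiments.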

[2] = test system: MDA-MB-231; test: Growth inhibition of human MDA-MB-231 cells after 24 hrs by SRB assay; assay type: functional; conditions: MDA-MB-231, 24 h; outline: as §1
[3] = test system: MDA-MB-231; test: Anti-migratory activity against human MDA-MB-231 cells assessed as reduction in cell migration at 5 uM after 24 hrs by scratch wound-healing assay relative to control; assay type: functional; parameters: scale not given: the % may be the effect or the level left
[4] = target: Ras-related C3 botulinum toxin substrate 1 (Homo sapiens) (UniProt P63000); test: Inhibition of Rac1 in human MDA-MB-435 cells assessed as reduction in phosphorylation at Thr423 residue at 2 uM after 24 hrs by Western blot analysis; assay type: cell-based
[5] = target: Ras-related C3 botulinum toxin substrate 1 (Homo sapiens, UniProt P63000, G15A); test: Inhibition of Vav2 binding to Rac1 G15A mutant in human MDA-MB-231 cells after 1 hr by pull down assay; assay type: cell-based
[6] = Growth inhibition of human MCF10A cells at 10 uM after 24 hrs by MTT assay relative to control; assay type: cell-based, MCF-10A; conditions: read-out: GI
[7] = test system: MDA-MB-231; test: Anti-migratory activity against human MDA-MB-231 cells assessed as cell migration at 10 uM after 12 hrs by scratch wound-healing assay; assay type: functional, cell-based
Outline: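 Scratch wound-healing assay in MDA-MB-231 cells with test compounds at 10 µM against vehicle (0.02% DMSO). Wounds were photographed at 0, 12 and 24 h. Migration was taken as the distance travelled from the scratch edge toward its centre, relative to control. Values are the average of three independent experiments.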

[8] = test system: MCF-10A; test: Growth inhibition of human MCF10A cells up to 36 uM after 24 hrs by CellTiter 96 aqueous one solution cell proliferation assay; assay type: cell-based
[9] = test system: MCF-10A; test: Cytotoxicity against human MCF10A cells assessed as reduction in cell viability at 30 to 50 uM after 24 hrs by CellTiter 96 aqueous one solution cell proliferation assay; assay type: cell-based
[10] = target: Ras-related C3 botulinum toxin substrate 1 (Homo sapiens) (UniProt P63000); test: Inhibition of Rac1 in human MDA-MB-231 cells assessed as reduction in Rac-GTP level at 250 nM after 24 hrs by ELISA-based pull down assay; assay type: cell-based
[11] = target: Ras-related C3 botulinum toxin substrate 1 (Homo sapiens) (UniProt P63000); test: Inhibition of Rac1 in human MDA-MB-435 cells assessed as reduction in Rac-GTP level atv 250 nM after 24 hrs by ELISA-based pull down assay; assay type: cell-based

SMILES	GI50 [1] [µM]	GI50 [2] [µM]	other results
CCN(CC)CCCC(C)NC(=O)c1cccnc1Nc1ccc2c(c1)c1ccccc1n2CC (configuration not stated)	13	18	–
CCn1c2ccccc2c2cc(Nc3ccnc(NCCCN4CCOCC4)n3)ccc21	14	15	Activity [3]: 17%; inhibition [4]: 60%; pIC50 [5]: 5.96; inhibition at 24 h, 10 µM [6]: 50%
CCn1c2ccccc2c2cc(NC(=O)c3nccnc3C(=O)NCCN3CCOCC3)ccc21	> 50	> 50	–
CCn1c2ccccc2c2cc(Nc3ncccc3C(=O)NCCCn3ccnc3)ccc21	27	> 50	–
CCn1c2ccccc2c2cc(Nc3ncccc3C(=O)NCCCN3CCOCC3)ccc21	28	> 50	–
CCn1c2ccccc2c2cc(Nc3ncccc3C(=O)NCCN3CCN(C(=O)OC(C)(C)C)CC3)ccc21	> 50	> 50	–
CCn1c2ccccc2c2cc(Nc3ncccc3C(=O)Nc3cc(OC)c(OC)c(OC)c3)ccc21	> 50	> 50	–
CCn1c2ccccc2c2cc(NC(=O)c3nccnc3C(=O)NCCCn3ccnc3)ccc21	> 50	> 50	–
CCn1c2ccccc2c2cc(NC(=O)c3cccnc3N3CCOCC3)ccc21	> 50	> 50	Activity [7]: Active
CCn1c2ccccc2c2cc(NC(=O)c3nccnc3C(=O)NCCCN3CCOCC3)ccc21	> 50	> 50	–
CCn1c2ccccc2c2cc(Nc3ncccc3NC(=O)CCN3CCCCC3)ccc21	15	23	–
CCN(CC)CCNC(=O)c1cccnc1Nc1ccc2c(c1)c1ccccc1n2CC	14	18	–
CCn1c2ccccc2c2cc(C(=O)Nc3cccnc3N3CCOCC3)ccc21	> 50	> 50	Activity [7]: Active; growth inhibition (GI) [8]: Non-Toxic; Activity [9]: Non-Toxic; inhibition [10]: 55%; inhibition [11]: 55%
CCn1c2ccccc2c2cc(NC(=O)c3cccnc3N3CCN(C(C)=O)CC3)ccc21	> 50	> 50	–
CCn1c2ccccc2c2cc(C(=O)Nc3cccnc3NCCCN3CCOCC3)ccc21	32	39	–
CCn1c2ccccc2c2cc(NC(=O)c3ccccc3C(=O)NCCO)ccc21	> 50	> 50	–
CCn1c2ccccc2c2cc(Nc3ncccc3NC(=O)c3cccnc3)ccc21	41	31	–
CCn1c2ccccc2c2cc(NC(=O)c3nccnc3C(=O)NCCOC)ccc21	> 50	> 50	–
CCn1c2ccccc2c2cc(NC(=O)c3ccccc3C(=O)NCCOC)ccc21	> 50	> 50	–
CCn1c2ccccc2c2cc(NC(=O)c3cccnc3N3CCN(c4ccccc4)CC3)ccc21	> 50	> 50	–
CCn1c2ccccc2c2cc(NC(=O)c3cccnc3NCCCN3CCOCC3)ccc21	> 50	19	–

From ChEMBL document CHEMBL4184218, “Design, synthesis and biological evaluation of new carbazole derivatives as anti-cancer and anti-migratory agents” (Bioorg Med Chem, 2018)
